# Compound activity: PubChem BioAssay, several laboratories
# CHOP inh: inhibitors of CHOP induction in ER stress response; CHO-K1 CHOP-promoter luciferase, tunicamycin-induced, 15-18 h; inhibition, % at 10 µM; 220,000 tested, 3.8% active; AID 2732;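 active means compounds that reduced the stress-induced luciferase reporter signal by more than about 70% of percent inhibition, limit read from the data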;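 further: 0% = tunicamycin plus vehicle and 100% = wells without tunicamycin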
# XBP1 UPR activ: activators of adaptive arm of unfolded protein response (XBP1); CHO-XBP1 luciferase reporter, IRE1-XBP1 UPR activation, luminescence; percent of tunicamycin response, DMSO as zero; activation, % at 20 µM; 330,000 tested, 0.33% active;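 active means versus positive control, 20 µM dose yields 30% or more activation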;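 further: 100% = tunicamycin at 10 µg/mL and 0% = DMSO only wells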
#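 Assay system: IRE1-XBP1 luciferase reporter CHO line. Input: 1000 cells/well. Buffer or medium: F12 with 10% serum. Doses: 20 µM, 1% DMSO. Times: overnight seeding at 37 °C, 6 h compound treatment at 37 °C. Technique: Steady-Glo luciferase glow luminescence, 10 min after reagent addition.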
# ANO1 block: inhibitors of mouse TMEM16A calcium-activated chloride channel | Q8BHY3 | normalized B-score (activity score, 25-100; higher = stronger inhibition) at 10 µM | AID 588511 | 310,000 tested, 1.2% active | HEK293 TMEM16A/YFP iodide influx fluorescence, ionomycin;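 active means ratio plate-corrected score three or more library SD toward inhibition, starting fluorescence score within five deviations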;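 further: score derived from kinetic fluorescence span divided by baseline fluorescence per well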
# Target sequence (Q8BHY3 whole entry, looked up): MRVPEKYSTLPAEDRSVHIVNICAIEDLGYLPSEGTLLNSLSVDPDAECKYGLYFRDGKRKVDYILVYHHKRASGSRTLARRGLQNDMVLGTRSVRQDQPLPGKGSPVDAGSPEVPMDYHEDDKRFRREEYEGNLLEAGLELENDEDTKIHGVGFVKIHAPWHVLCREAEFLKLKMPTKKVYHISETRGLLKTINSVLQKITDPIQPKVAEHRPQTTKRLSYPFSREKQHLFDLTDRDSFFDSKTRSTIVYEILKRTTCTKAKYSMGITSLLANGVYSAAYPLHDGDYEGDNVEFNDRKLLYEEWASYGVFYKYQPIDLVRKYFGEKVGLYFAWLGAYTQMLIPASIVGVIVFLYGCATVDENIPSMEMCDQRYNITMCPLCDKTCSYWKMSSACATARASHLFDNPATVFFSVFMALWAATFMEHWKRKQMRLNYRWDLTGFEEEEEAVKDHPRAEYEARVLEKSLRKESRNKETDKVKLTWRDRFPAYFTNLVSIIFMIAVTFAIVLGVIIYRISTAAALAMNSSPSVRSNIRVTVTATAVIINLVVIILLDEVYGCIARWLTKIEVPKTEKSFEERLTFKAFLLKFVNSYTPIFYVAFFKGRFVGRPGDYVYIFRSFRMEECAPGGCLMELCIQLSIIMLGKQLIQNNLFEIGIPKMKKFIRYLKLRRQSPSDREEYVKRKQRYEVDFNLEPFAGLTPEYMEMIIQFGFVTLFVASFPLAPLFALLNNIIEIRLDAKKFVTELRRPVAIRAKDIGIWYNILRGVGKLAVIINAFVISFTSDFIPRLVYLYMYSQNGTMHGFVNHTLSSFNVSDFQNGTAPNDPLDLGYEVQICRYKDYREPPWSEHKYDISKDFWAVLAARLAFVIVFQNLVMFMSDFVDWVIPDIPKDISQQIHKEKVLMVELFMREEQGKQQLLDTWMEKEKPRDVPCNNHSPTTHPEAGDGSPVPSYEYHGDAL
# ANO1 activ: mouse TMEM16A channel activation, primary screen. Q8BHY3. HEK293 TMEM16A/YFP-H148Q/I152L, iodide quench fluorescence; stronger effect = lower value. B-score at 10 µM. 340,000 tested, 0.3% active;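 active means fluorescence-ratio B-score plate-corrected deviation score at least 3 library SD below zero, with starting fluorescence score within 5 deviations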;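 further: channel opened by trigger with iodide after compound preincubation; score built on the fluorescence ratio of max minus min over baseline; more negative score means more quench and so TMEM16A activation or potentiation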
# CHOP UPR activ: apoptotic UPR (CHOP) activation; CHO-CHOP luciferase reporter, luminescence; percent of tunicamycin response over DMSO baseline; activation, % at 10 µM; 330,000 tested, 0.34% active; AID 449763;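 active means at 10 µM dose, activation of 40% or more, normalized to positive control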;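 further: 100% = tunicamycin at 10 µg/mL and 0% = DMSO alone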
#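 Assay system: CHO cells with stable CHOP pathway luciferase reporter; Buffer or medium: F12 plus 10% serum; Times: 16-18 h cell attachment, then 6 h compound exposure, 37 °C; Signal: luciferase luminescence; Read-out basis: percent activation relative to tunicamycin control; Control set: tunicamycin high control, DMSO low control.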
# Lipid droplet: hepatic lipid droplet formation modulation | 240,000 tested, 0.4% active | inhibition, % at 6.5 µM | AML12 mouse hepatocytes, oleate lipid droplets, BODIPY imaging;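 active means lipid droplet intensity inhibited by at least 50%, with more than 500 cells counted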
#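 Test system: AML12 hepatocytes (mouse); reagent: oleate loading, 100 µM; dosing: one dose, 6.5 µM compound; incubation: overnight exposure; signal: fluorescence imaging, 20x objective, two fields per well; read-out basis: % inhibition of corrected integrated BODIPY droplet signal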
# * hit, by the source's call; i = inactive; . = not tested or not shown. In the library only some 4.2% were active in any assay of this set; here they are far more common.
SMILES,CHOP inh,XBP1 UPR activ,ANO1 block,ANO1 activ,CHOP UPR activ,Lipid droplet
S=c1[nH]nc(C2CCCCC2)n1/N=C/c1ccc(Br)cc1,.,1,i,i,0,.
CCCOc1ccc(C(=O)O/N=C(\CC)c2ccc(C)cc2)cc1,28,-3,i,i,0,-9
CCOC(=O)c1[nH]c(COC(=O)c2ccccc2NC(=O)c2ccco2)c(C(=O)OCC)c1C,81*,-1,i,i,9,-5
CCc1c(C)sc(NC(=O)CC#N)c1C#N,23,-2,i,i,1,-4
Cc1ccccc1NC(=O)c1ccccc1O,0,4,25*,i,1,7
Cc1cccc(-n2nc3c([n+]2[O-])CCc2nonc2-3)c1C,22,-2,i,i,-3,-6
C=CCn1c(SCC(=O)c2[nH]c(C)c(C(=O)OCC)c2C)nc2scc(-c3ccccc3)c2c1=O,88*,17,i,i,16,2
COc1ccc(CCNc2nc(-c3ccccn3)cs2)cc1OC,-77,-2,i,-6.2*,-2,-3
COc1ccc(CC(=O)Nc2nc(-c3cccc([N+](=O)[O-])c3)cs2)cc1,80*,-2,i,i,0,13
COc1ccc(CCNC(=O)CSc2nnc(CNC(=O)c3cc(OC)c(OC)c(OC)c3)o2)cc1OC,.,-8,i,i,2,17
CCCCn1ccnc1C(=O)c1cccc(S(=O)(=O)N2CC(C)CC(C)C2)c1 (centres undefined),34,-2,100*,i,0,18
CCCNc1nc(Nc2ccc(C)cc2)nc(N2CCCC2)n1,70*,1,i,i,1,13
Cc1cccc(NC(=O)CCc2ccc(S(=O)(=O)NC3CCCCC3)cc2)c1,72*,-7,i,i,2,-21
CC(C)(C)c1ccc(/C=C/C(=O)NC2=NCCS2)cc1,82*,-8,i,i,4,.
COc1cccc(-c2coc3c(C)c4oc(=O)c(CCC(=O)O)c(C)c4cc23)c1,.,1,100*,i,2,-14
CC1(C)CCCN(C(=O)c2ccc3c(c2NCCO)C(=O)c2ccccc2C3=O)C1,36,2,i,i,-1,98*
COc1cc(C(=O)Sc2ccc(C)cc2)cc(OC)c1OC,82*,5,i,i,20,.
CCOC(=O)CCCc1c[nH]c2ccccc12,17,0,i,i,2,.
Cc1ccc(F)c(NC(=O)/C(C#N)=C(\O)c2ccc(C(C)(C)C)cc2)c1,-3,2,25*,i,0,1
CCOc1ccc(OCCC(=O)OCC(=O)NC2CCCC2)cc1,.,0,.,i,1,.
CC(C)COC(=O)N(C)c1ccc(C(O)(C(F)(F)F)C(F)(F)F)cc1,93*,8,i,i,7,-2
CN(C1(C)CCS(=O)(=O)C1)S(=O)(=O)c1ccc2ccccc2c1 (centres undefined),.,2,i,i,1,.
Cc1ccc(N=CC2=C(O)CC(c3ccccc3Cl)CC2=O)cc1 (centres undefined),3,4,i,i,1,6
O=C(CSc1nnc(-c2ccccc2)n1C1CCCCC1)Nc1ccc(S(=O)(=O)Nc2ccccn2)cc1,53,-4,i,-12*,7,.
N#C/C(=C/c1ccc(F)cc1)c1nnc(NC(=O)c2ccccc2)s1,73*,-3,i,i,1,-2
Cc1cccc(N(CC(=O)NC(C)C)C(=O)CCC(=O)Nc2nccs2)c1,.,-7,i,i,-1,8
Cc1ccc2c(c1)-n1c(nc3ccccc3c1=O)C(CC(C)C)NC2=O (centres undefined),.,-1,.,.,0,.
CCOC(=O)c1sc(NC(=O)CN2C(=O)NC3(CC(C)CC(C)(C)C3)C2=O)c(C(=O)OCC)c1C (centres undefined),3,-2,i,i,2,5
